ChEMBL document CHEMBL1789904, “Imaging of Plasmodium liver stages to drive next-generation antimalarial drug discovery” (Science, 2011)

Tested on: Plasmodium yoelii
Assay: NOVARTIS: Antimalarial liver stage activity measured as reduction in Plasmodium yoelii schizont area in HepG2-A16-CD81 cells by immuno-fluorescence, and median schizont size at 10uM compound concentration
Assay type: functional, organism-based
Conditions: for IC50: Plasmodium yoelii, HepG2-A16-CD81
Procedure, shortened: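 Host and parasite nuclei stained with Hoechst 33342, parasites with αPyHSP70 antibody; 25 images per well by high-content imaging; median parasite (schizont) area measured by automated image analysis, ~50 schizonts per experiment, two or more independent experiments.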

| SMILES | Schizont size | IC50 |
| --- | --- | --- |
| CC[n+]1c(/C=C/N(C)c2ccccc2)n(-c2ccccc2)c2ccc(-c3nc4ccccc4s3)cc21 | 20.14 um | 14 nM |
| Cc1nc([P+](c2ccccc2)(c2ccccc2)c2ccccc2)c(SCc2ccccc2)o1.[O-][Cl+3]([O-])([O-])[O-] | 31.83 um | 33.5 nM |
| c1ccc(OCCOc2ccc(Nc3ccnc4cc5ccccc5cc34)cc2)cc1 | 18.06 um | 67.5 nM |
| Cl.OCCNc1nc(Nc2ccccc2)nc2ccccc12 | 62.1 um | 47.9 nM |
| COc1cccc(Nc2nc(NCCO)c3ccccc3n2)c1.Cl | 54.9 um | 62.3 nM |
| CCOc1ccc(N2C(N)=NC(N)=NC2(C)C)cc1.Cl | 35.59 um | 46.8 nM |
| CCCCc1c(C)nc2ccc(Br)cc2c1O | 25.99 um | 64.7 nM |
| CCOC(=O)c1cn(CC)c2cc(N(C)CCc3ccc(OC)c(OC)c3)c(F)cc2c1=O | 23.69 um | 42.1 nM |
| COC(OC)C(C)=NNC(N)=S | 78.8 um | 4.93 nM |
| CC1(C)N=C(N)N=C(N)N1c1ccc(I)cc1.Cl | 33.82 um | 10 nM |
| Cc1ccc(N2C(N)=NC(N)=NC2(C)C)cc1.Cl | 35.07 um | 10 nM |
| CC1(C)C2CCC(C2)C1(C)NC(=S)NN=Cc1ccccn1 (centres undefined) | 28.29 um | 17.4 nM |
| Cc1ccc(CSCc2ccc(C(=O)NC3CC3)o2)cc1 | 25.36 um | 47.3 nM |
| CCN1C(=O)N(CC)C(NNC(N)=S)C1NNC(N)=S (centres undefined) | 103.75 um | 68.6 nM |
| CC[n+]1c(/C=C/C=C2\N(C)c3ccccc3C2(C)C)n(-c2ccccc2)c2cc(Cl)ccc21 | 12.53 um | 13.6 nM |
| CCC(C)(C)c1ccc(OCCCC[n+]2cccc(C)c2C)c(C(C)(C)CC)c1.[Br-] | 12.53 um | 45.5 nM |
| c1ccc(-c2cc(N3CCN(c4ccccn4)CC3)nc(-c3ccccn3)n2)nc1 | 24.32 um | 17.5 nM |
| CCCCCC[P+](N(CCC)CCC)(N(CCC)CCC)N(CCC)CCC | 30.27 um | 49.1 nM |
| Cc1ccc2nc3nc4c(C)cccc4c(N)c3cc2c1 | 22.23 um | 47.4 nM |

| SMILES | Schizont size | IC50 |
| --- | --- | --- |
| CCCCN1C=CC=C/C1=C\c1sc2ccccc2[n+]1CC | 18.47 um | 10.9 nM |
| CCCc1ccc(C(=O)NC(=O)c2ccccc2O)cc1 | 23.17 um | 4.18 nM |
| CCCCCc1ccc(OCCCC[n+]2cccc(C)c2)c(CCCCC)c1.[Cl-] | 23.48 um | 34.6 nM |
| CCCCN(CCCC)[P+](N(CCCC)CCCC)(N(CCCC)CCCC)N(CCCC)CCCC | 24.32 um | 11.5 nM |
| CC(=O)N(C1=C(N(C)C)C(=O)c2ccccc2C1=O)c1ccc(F)cc1 | 23.8 um | 57.3 nM |
| CCN1C=C(c2ccc(C)cc2)S/C1=C\c1sc2ccccc2[n+]1C | 37.89 um | 4.5 nM |
| Cc1ccc(-c2nn3c(O)c4c(nc3c2C)CCCC4)cc1 | 28.7 um | 11.3 nM |
| Fc1ccc2nc(Nc3nc(-c4ccccn4)cs3)sc2c1 | 22.86 um | 43.8 nM |
| CCOc1ccc(CN(C(=O)COc2ccc(Cl)cc2)C(C)CCCN(CC)CC)cc1.O=C(O)C(F)(F)F (centres undefined) | 55.32 um | 20.4 nM |
| CCOC(=O)c1ccc2nc(-c3ccccc3)cc(O)c2c1 | 20.67 um | 20 nM |
| CN(Cc1ccccc1)C(=O)CSc1nc(NCc2ccccc2)c2ccccc2n1 | 67.84 um | 7.13 nM |
| COc1cccc(N2C(N)=NC(N)=NC2(C)C)c1.Cl | 38.1 um | 29.5 nM |
| C/C=C/[P+](c1ccccc1)(c1ccccc1)c1ccccc1 | 26.09 um | 49.4 nM |
| COc1ccc(CN2CCOc3ccc(C(C)(O)CN(C)C)cc3C2)cc1C (centres undefined) | 87.05 um | 67.5 nM |
| C1CCC(NP2(NC3CCCCC3)=NP(NC3CCCCC3)(NC3CCCCC3)=NP(NC3CCCCC3)(NC3CCCCC3)=N2)CC1 | 33.82 um | 18.6 nM |
| CCCCCC[n+]1ccccc1C=Cc1ccc(N(C)C)cc1.[I-] | 16.8 um | 55.9 nM |
| O=C(NC(=C(Cl)Cl)[P+](c1ccccc1)(c1ccccc1)c1ccccc1)c1ccc(F)cc1 | 26.93 um | 14.5 nM |
| Cc1oc2c(c1C(=O)NC1CCS(=O)(=O)C1)C(=O)c1ccccc1C2=O (centres undefined) | 17.54 um | 2.29 nM |
| CCOC(=O)c1ccc(NC(=O)CSc2nc(NCc3ccccc3)c3ccccc3n2)cc1 | 69.2 um | 38.1 nM |

| SMILES | Schizont size | IC50 |
| --- | --- | --- |
| CC[n+]1c(/C=C/C=C2\N(C)c3ccccc3C2(C)C)n(Cc2ccccc2)c2ccccc21 | 13.99 um | 6.76 nM |
| Cc1ccc(-n2c(-c3ccccc3)cc(C=NNC(=O)c3cccc(-n4c(C)ccc4C)c3)c2-c2ccccc2)cc1 | 30.06 um | 47.9 nM |
| O=C(Nc1ccc2oc(-c3cccc4ccccc34)nc2c1)c1ccc([N+](=O)[O-])o1 | 13.99 um | 72.5 nM |
| O=C1C2=C(Nc3ccccc3SC2c2ccc(OCc3ccccc3)cc2)c2ccccc21 (centres undefined) | 23.17 um | 58 nM |
| Cc1ccc(-n2c(-c3ccccc3)cc(C=NNC(=O)c3cccc(O)c3)c2-c2ccccc2)cc1 | 26.72 um | 20.2 nM |
| O=C(NC1CC1)C1CCN(c2cccc3c2C(=O)N(Cc2cccc(C(F)(F)F)c2)C3=O)CC1 | 24.01 um | 29.3 nM |
| CC1(C)N=C(N)N=C(N)N1c1ccc(F)cc1.Cl | 38.93 um | 18.9 nM |
| S=C(NN=Cc1ccccn1)NC1CC2CC1C1C=CCC21 (centres undefined) | 27.45 um | 25.6 nM |
| CN1C(=O)N(C)C(NNC(N)=S)C1NNC(N)=S (centres undefined) | 117.53 um | 15 nM |
| CCOC(=O)c1cnc2c3c(ccc2c1O)CCCC3 | 26.2 um | 10.8 nM |
| Cc1cccc(N2C(N)=NC(N)=NC2(C)C)c1.Cl | 38.51 um | 4.25 nM |
| CCN1/C(=C/c2ccc3ccccc3[n+]2CC)Sc2sc3ccccc3c21 | 32.77 um | 6.21 nM |
| c1ccc(-c2ccc(-c3ccccn3)nc2)nc1 | 22.34 um | 39.4 nM |
| CCC(/C=C1\Sc2ccc(OC)cc2N1CCCS(=O)(=O)O)=C\c1sc2ccc(OC)cc2[n+]1CCCS(=O)(=O)O | 18.06 um | 11.2 nM |
| CCOc1ccc2ncc(S(=O)(=O)c3ccc(OC)cc3)c(N3CCN(C)CC3)c2c1 | 63.67 um | 10.7 nM |
| CCN1C(C)=C(C)S/C1=C\c1ccc2cc(C)ccc2[n+]1C | 14.93 um | 11.3 nM |
| [I-].c1ccc(CSc2scnc2[P+](c2ccccc2)(c2ccccc2)c2ccccc2)cc1 | 21.61 um | 68.5 nM |
| CN(C)c1ccc(C(=Cc2cc(-c3ccccc3)cc(-c3ccccc3)[o+]2)c2ccc(N(C)C)cc2)cc1 | 26.72 um | 51.9 nM |
| C=CC[n+]1c(C=C2C=CN(C)C=C2)sc2ccccc21.[I-] | 26.72 um | 13.2 nM |
